pEC50, pIC50: −log10 of the molar value.
How the values were obtained:
[1] = biological target: Metabotropic glutamate receptor 5 (Homo sapiens, UniProt P41594); assay: Compound was tested for the stimulation of Phosphoinositide (PI) hydrolysis in BHK cells expressing mGluR5a receptor; type: functional, cell-based
How it was run: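 BHK570 cells stably expressing mGluR5a, kept under 2 μM methotrexate selection in DMEM with 5% heat-inactivated FBS, 2 mM glutamine and 5% CO2. Grown to 60–90% confluence, then labelled 16–20 h with 1 μCi/mL [3H]-myo-inositol. PI hydrolysis was measured by the Thomsen method and normalized to 100 000 DPM of total incorporated label. Mean ± SEM of 3–6 experiments; EC50 from concentration–response curves.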

Rattus norvegicus [2] = species: Rattus norvegicus; assay: Inhibition of the sensitization of CA1 pyramidal neurons to depolarization by L-AP6 by the compound at a concentration of 200 uM after 20 minutes; type: functional, organism-based; conditions: Pyramidal neuron
Rattus norvegicus [3] = species: Rattus norvegicus; assay: Compound was tested for the stimulation of Phosphoinositide (PI) hydrolysis in rat hippocampus; type: functional, organism-based
How it was run: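 Slices of neonatal (6–11-day-old) Sprague–Dawley rat hippocampus, labelled with [3H]-myo-inositol. Inositol phosphate accumulation was expressed per 100 000 DPM of total incorporated radiolabel (lipid plus soluble IP fraction) under basal conditions. Concentration–response data were fit with Hill coefficient 1. Mean ± SEM of four experiments.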

Rattus norvegicus [4] = species: Rattus norvegicus; assay: Inhibition of the sensitization of CA1 pyramidal neurons to depolarization by L-AP6 by the compound at a concentration of 200 uM before 20 minutes; type: functional, organism-based; conditions: Pyramidal neuron
Rattus norvegicus [5] = species: Rattus norvegicus; assay: Inhibition of the sensitization of CA1 pyramidal neurons to depolarization by L-AP6 after reversal with L-alpha-AA; type: functional, organism-based; conditions: Pyramidal neuron
[6] = biological target: T1, Glutamate receptor ionotropic, AMPA (Rattus norvegicus, UniProt P19490+P19491+P19492+P19493); assay: Inhibition of Ionotropic glutamate receptor AMPA mediated depolarization by the compound at a concentration of 200 uM after 20 minutes in rat
Rattus norvegicus [7] = species: Rattus norvegicus; assay: Inhibition of the sensitization of CA1 pyramidal neurons to depolarization by L-AP6 by the compound at a concentration of 400 uM before 20 minutes; type: functional, organism-based; conditions: Pyramidal neuron
[8] = biological target: T1, Glutamate receptor ionotropic, AMPA; assay: Inhibition of Ionotropic glutamate receptor AMPA mediated depolarization by the compound at a concentration of 400 uM after 20 minutes in rat
Rattus norvegicus [9] = species: Rattus norvegicus; assay: Inhibition of the sensitization of CA1 pyramidal neurons to depolarization by L-AP6 by the compound at a concentration of 400 uM after 20 minutes; type: functional, organism-based; conditions: Pyramidal neuron
Rattus norvegicus [10] = species: Rattus norvegicus; assay: Inhibition of the sensitization of CA1 pyramidal neurons to depolarization by L-AP6 after reversal with L-alpha-AA by the compound at a concentration of 16 uM after 4 minutes; type: functional, organism-based; conditions: Pyramidal neuron
How it was run: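 Rat hippocampal slices. The sensitization was reversed by treating the slices with 2 mM L-α-aminoadipic acid for 10 min.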

Rattus norvegicus [11] = species: Rattus norvegicus; assay: Inhibition of the sensitization of CA1 pyramidal neurons to depolarization by L-AP6 by the compound at a concentration of 16 uM after 4 minutes; type: functional, organism-based; conditions: Pyramidal neuron
How it was run: (§1)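 Rat hippocampal slices. Sensitization of CA1 neurons to phosphonate depolarization was measured in the QUIS-effect slice assay.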

Rattus norvegicus [12] = species: Rattus norvegicus; assay: Inhibition of the sensitization of CA1 pyramidal neurons to depolarization by L-AP6 by the compound at a concentration of 16 uM before 4 minutes; type: functional, organism-based; conditions: Pyramidal neuron; how it was run: as §1

Metabotropic glutamate receptor 5, sequence (P41594 whole entry): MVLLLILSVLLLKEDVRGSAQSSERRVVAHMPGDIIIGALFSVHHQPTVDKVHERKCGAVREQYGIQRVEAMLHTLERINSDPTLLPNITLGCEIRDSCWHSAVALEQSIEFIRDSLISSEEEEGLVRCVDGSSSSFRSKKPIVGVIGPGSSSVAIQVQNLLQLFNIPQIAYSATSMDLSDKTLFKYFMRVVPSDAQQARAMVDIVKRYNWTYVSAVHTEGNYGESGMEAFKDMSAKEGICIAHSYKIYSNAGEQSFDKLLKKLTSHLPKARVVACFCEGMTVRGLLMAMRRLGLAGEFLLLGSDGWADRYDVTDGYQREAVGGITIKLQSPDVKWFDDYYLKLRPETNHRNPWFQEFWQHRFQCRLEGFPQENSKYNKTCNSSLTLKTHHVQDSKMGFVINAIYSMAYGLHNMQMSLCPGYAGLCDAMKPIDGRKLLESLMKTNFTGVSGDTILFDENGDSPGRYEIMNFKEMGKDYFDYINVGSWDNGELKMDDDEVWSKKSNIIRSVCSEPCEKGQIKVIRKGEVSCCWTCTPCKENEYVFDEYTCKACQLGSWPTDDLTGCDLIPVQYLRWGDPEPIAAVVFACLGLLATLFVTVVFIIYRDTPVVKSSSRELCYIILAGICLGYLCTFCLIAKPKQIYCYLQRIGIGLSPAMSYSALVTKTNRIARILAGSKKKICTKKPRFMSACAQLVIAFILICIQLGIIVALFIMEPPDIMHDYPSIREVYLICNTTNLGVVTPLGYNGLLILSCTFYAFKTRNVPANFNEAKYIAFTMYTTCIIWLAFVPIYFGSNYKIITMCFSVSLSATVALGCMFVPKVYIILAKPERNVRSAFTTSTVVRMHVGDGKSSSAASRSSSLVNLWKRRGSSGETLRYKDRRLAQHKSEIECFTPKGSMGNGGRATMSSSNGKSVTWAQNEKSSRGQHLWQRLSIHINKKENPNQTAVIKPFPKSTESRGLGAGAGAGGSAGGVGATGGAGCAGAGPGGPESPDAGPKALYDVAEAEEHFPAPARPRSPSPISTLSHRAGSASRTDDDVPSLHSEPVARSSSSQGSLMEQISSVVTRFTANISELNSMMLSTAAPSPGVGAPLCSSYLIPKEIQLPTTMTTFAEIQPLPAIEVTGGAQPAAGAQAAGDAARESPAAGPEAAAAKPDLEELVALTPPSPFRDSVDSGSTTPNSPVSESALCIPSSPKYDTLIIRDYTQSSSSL

Row | pEC50 [1] | pEC50 (Rattus norvegicus [3]) | pIC50 [6] | pIC50 [8] | SMILES | pIC50 (Rattus norvegicus [2]) | pIC50 (Rattus norvegicus [4]) | pIC50 (Rattus norvegicus [5]) | pIC50 (Rattus norvegicus [7]) | pIC50 (Rattus norvegicus [9]) | pIC50 (Rattus norvegicus [10]) | pIC50 (Rattus norvegicus [11]) | pIC50 (Rattus norvegicus [12])
1 | 4.96 | 4.74 | 4.16 |  | N[C@]1(C(=O)O)C[C@H](n2oc(=O)[nH]c2=O)C1 | 2.15 | < 2.00 | < 2.00 |  |  |  |  | 
2 | 4.31 | 4.28 |  | 3.41 | N[C@]1(C(=O)O)C[C@@H](n2oc(=O)[nH]c2=O)C1 |  |  |  | < 2.00 | < 2.00 |  |  | 
3 |  |  |  |  | N[C@@H](Cn1oc(=O)[nH]c1=O)C(=O)O [QUISQUALATE] |  |  |  |  |  | 2.72 | 4.40 | < 2.00

From ChEMBL document CHEMBL1132721, “Cyclobutane quisqualic acid analogues as selective mGluR5a metabotropic glutamic acid receptor ligands” (J Med Chem, 1999)
